M18AAP inhibitor: PfM18AAP enzyme inhibition | recombinant PfM18AAP, H-Glu-NHMec fluorogenic cleavage | inhibition, % at 7.35 µM | hit rate 1.2% among 290,000;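 active = inhibition above the campaign mean inhibition over all tested compounds plus 3 SD, cut at about 28% in these data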
NS3 helicase inh: inhibitors of Hepatitis C virus NS3 helicase; NS3 helicase DNA unwinding, Cy5 molecular beacon fluorescence; inhibition, % at 10.9 µM; hit rate 0.56% among 290,000;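 active = inhibition above the mean of all tested compounds plus 3 SD, set per campaign, cut at about 35% in these data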
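System: HCV NS3 helicase fragment; control set: DMSO and thioflavine S; technique: Cy5 fluorescence at 0 and 60 min, beacon hairpin quenching; reagent: beacon DNA duplex substrate plus ATP; replicates: singlicate; schedule: 1 h reaction at 25 °C, ATP-initiated; medium: MOPS buffer pH 6.5 with MgCl2, DTT, Tween20, BSA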
p97 ATPase inh: human p97 ATPase inhibition; P55072; recombinant p97 ATPase, Kinase-Glo ATP luminescence, 3 h; inhibition, % at 8 µM; hit rate 0.42% among 220,000; in the data active = inhibition above about 15%
Target sequence (P55072 whole entry, looked up): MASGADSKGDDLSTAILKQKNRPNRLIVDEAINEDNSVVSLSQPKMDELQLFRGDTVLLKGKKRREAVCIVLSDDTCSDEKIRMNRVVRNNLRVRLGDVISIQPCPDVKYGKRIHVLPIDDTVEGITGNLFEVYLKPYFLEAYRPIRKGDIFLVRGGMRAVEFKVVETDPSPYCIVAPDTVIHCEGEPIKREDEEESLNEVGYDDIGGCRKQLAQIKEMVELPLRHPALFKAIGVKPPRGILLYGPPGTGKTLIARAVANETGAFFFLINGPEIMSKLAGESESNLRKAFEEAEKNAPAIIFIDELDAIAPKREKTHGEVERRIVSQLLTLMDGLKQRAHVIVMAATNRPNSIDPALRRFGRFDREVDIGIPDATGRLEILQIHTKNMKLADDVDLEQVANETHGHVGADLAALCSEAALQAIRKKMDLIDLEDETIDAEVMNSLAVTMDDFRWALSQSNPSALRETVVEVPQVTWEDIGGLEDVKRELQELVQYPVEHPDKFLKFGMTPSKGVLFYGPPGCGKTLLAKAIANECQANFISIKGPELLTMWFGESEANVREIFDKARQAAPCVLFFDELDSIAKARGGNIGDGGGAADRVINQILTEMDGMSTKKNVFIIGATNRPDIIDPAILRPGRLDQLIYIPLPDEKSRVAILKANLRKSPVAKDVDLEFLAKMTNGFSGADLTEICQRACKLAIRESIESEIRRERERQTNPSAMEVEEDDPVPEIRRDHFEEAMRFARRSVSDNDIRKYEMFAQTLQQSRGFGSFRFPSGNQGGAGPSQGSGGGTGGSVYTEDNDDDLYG
CHOP UPR activ: apoptotic UPR (CHOP) activation | CHO-CHOP luciferase reporter, luminescence; percent of tunicamycin response over DMSO baseline | activation, % at 10 µM | hit rate 0.34% among 330,000;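 active = at 10 µM dose, activation of 40% or more, normalized to positive control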
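Assay system: CHO cells with stable CHOP pathway luciferase reporter; Buffer or medium: F12 plus 10% serum; Times: 16-18 h cell attachment, then 6 h compound exposure, 37 °C; Signal: luciferase luminescence; Read-out basis: percent activation relative to tunicamycin control; Control set: tunicamycin high control, DMSO low control.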
CHOP inh: inhibitors of CHOP induction in ER stress response; CHO-K1 CHOP-promoter luciferase, tunicamycin-induced, 15-18 h; inhibition, % at 10 µM; hit rate 3.8% among 220,000;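 active = compounds that reduced the stress-induced luciferase reporter signal by more than about 70% of percent inhibition, limit read from the data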
XBP1 UPR activ: adaptive UPR (XBP1) activation; hit rate 0.33% among 330,000; CHO-XBP1 luciferase reporter, IRE1-XBP1 UPR activation, luminescence; percent of tunicamycin response, DMSO as zero; activation, % at 20 µM;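 active = versus positive control, 20 µM dose yields 30% or more activation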
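Assay system: IRE1-XBP1 luciferase reporter CHO line. Input: 1000 cells/well. Buffer or medium: F12 with 10% serum. Doses: 20 µM, 1% DMSO. Times: overnight seeding at 37 °C, 6 h compound treatment at 37 °C. Technique: Steady-Glo luciferase glow luminescence, 10 min after reagent addition.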
CHOP inh conf: confirmation of CHOP induction inhibitors | hit rate 45% among 2,100 | shares compounds with CHOP inh | inhibition, % at 10 µM | CHO-CHOP promoter luciferase reporter, tunicamycin-induced, luminescence;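 active = mean of three repeat readings of reporter signal inhibition above a set limit, cut at about 70% in these data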
UPR CHOP confirm: apoptotic UPR (CHOP) activation, confirmed; activation, % at 10 µM; hit rate 64% among 1,000; CHO-CHOP cells, CHOP-luciferase reporter luminescence; percent of tunicamycin response, DMSO as zero; shares compounds with CHOP UPR activ; in the data active = activation above about 33%
Of the large screens only hits and unclear results are named; the others gave an inactive call (follow-up assays come after a bar, where shown). Most compounds without a hit are left out; they make up all but 4.5% or so of the library.

NS(=O)(=O)c1ccc(CCNC(=O)CNC(=O)c2ccc(Oc3ccccc3)cc2)cc1	none (no result: p97 ATPase inh, CHOP inh)
CCOC(=O)c1c(NC(=S)NNS(=O)(=O)c2ccc(Br)cc2)sc2c1CCCCC2	none (no result: p97 ATPase inh, CHOP inh)
Fc1ccc(Sc2nc(-c3ccccc3)nnc2C(F)(F)F)cc1	CHOP UPR activ 41, CHOP inh 112 | CHOP inh conf inactive | UPR CHOP confirm inactive
O=C1CC(c2cccc(Cl)c2)CC(O)=C1C=Nc1cccc(Cl)c1 (centres undefined)	CHOP UPR activ 52, CHOP inh 99 | CHOP inh conf 72 | UPR CHOP confirm inactive
Cc1cccc2cc(C#N)c(SCC(=O)N3CC(=O)Nc4ccccc43)nc12	none (no result: CHOP inh)
CC(=O)Nc1ccc(NC2=C(Cl)C(=O)c3ccccc3C2=O)cc1	CHOP UPR activ 45, CHOP inh 104 | CHOP inh conf inactive | UPR CHOP confirm inactive
O=C(CN1C(=O)c2ccccc2S1(=O)=O)NCc1c(F)cccc1F	none (no result: M18AAP inhibitor, NS3 helicase inh, p97 ATPase inh, CHOP inh)
CCOc1cc(NC(=O)CCl)c(OCC)cc1NC(=O)CCl	CHOP UPR activ 153, CHOP inh 98 | CHOP inh conf 79 | UPR CHOP confirm 87
COc1ccc(C2=NN(C(=O)c3ccco3)C(c3cc4ccccc4nc3Cl)C2)cc1 (centres undefined)	CHOP inh 103 | CHOP inh conf 71
O=C1c2ccccc2C(=O)N1CCCCN(C(=O)c1ccco1)c1ccc(Cl)cc1	none
CCOc1ccc(C2C=C(c3ccccc3)Nc3nnnn32)cc1 (centres undefined)	none
CCOC(=O)C1=C(Cc2ccc(Cl)cc2)C(=O)c2ccccc2C1=O	CHOP UPR activ 118, CHOP inh 107 | CHOP inh conf inactive | UPR CHOP confirm 37
Cc1ccc(/C=C2\CCC3=C2OC(N)=C(C#N)C3c2ccc(C)cc2)cc1 (centres undefined)	CHOP UPR activ 92, CHOP inh 98 | CHOP inh conf inactive | UPR CHOP confirm 81
CCOc1cc(C=C(C(=O)OC)C(=O)OC)ccc1OCc1ccc([N+](=O)[O-])cc1	CHOP UPR activ 220, CHOP inh 99 | CHOP inh conf inactive | UPR CHOP confirm 242
COc1ccccc1NC(=O)c1c(Nc2ccccc2F)sc(C(=O)Nc2cccc(Cl)c2)c1N	CHOP inh 108.3 | CHOP inh conf inactive
CC1=NOC(=O)/C1=C/c1ccc(-c2ccc(Cl)cc2)o1	CHOP UPR activ 265, CHOP inh 109 | CHOP inh conf inactive | UPR CHOP confirm 34
N#Cc1ccc(-c2ccc(OCC(=O)NN=Cc3ccncc3)cc2)cc1	none (no result: M18AAP inhibitor, NS3 helicase inh, p97 ATPase inh, CHOP inh)
COc1cc(OC)cc(C2C(C#N)=C(N)Oc3n[nH]c(-c4cccnc4)c32)c1 (centres undefined)	none
CCOC(=O)CNC(=O)CSc1cc(C)nc2ccc(OC)cc12	none
Cc1nc(NC(=O)/C=C/c2ccccc2)n[nH]1	CHOP UPR activ 44, CHOP inh 97 | CHOP inh conf inactive | UPR CHOP confirm 35
Cn1c(-c2cccc(OCc3ccccc3)c2)nc2c1c(=O)[nH]c(=O)n2Cc1ccccc1	CHOP UPR activ 76, CHOP inh 106 | CHOP inh conf 79 | UPR CHOP confirm 144
C[C@@H](NC(=O)[C@@H]1Cc2ccccc2CN1C(=O)OC(C)(C)C)C(=O)NC1CCCC1	none (no result: p97 ATPase inh, CHOP inh)
COc1ccc(NC(=O)c2ccc(S(=O)(=O)N3CC(C)CC(C)C3)cc2)cc1S(N)(=O)=O (centres undefined)	none (no result: M18AAP inhibitor, NS3 helicase inh, p97 ATPase inh, CHOP inh)
COc1cccc(C(=O)C(C#N)=C(SC)SC)c1	CHOP UPR activ 119, CHOP inh 102 | CHOP inh conf 118 | UPR CHOP confirm inactive
CCOC(=O)/C(=C\c1ccc(Cl)cc1)c1nc2sc(C)c(C)c2c(=O)[nH]1	CHOP UPR activ 59, CHOP inh 107 | CHOP inh conf inactive | UPR CHOP confirm 198
CCC1CCCCN1c1nc(-c2ccncc2)nc2ccccc12 (centres undefined)	CHOP inh 99.4 | CHOP inh conf inactive
Cc1cccc(C)c1Oc1nc(-c2ccccc2)ncc1S(=O)(=O)c1ccccc1	none
Cc1ccc(C(=O)NC(=S)NNC(=O)c2ccc([N+](=O)[O-])cc2)cc1	none (no result: p97 ATPase inh, CHOP inh)
CCCCCCn1c(N2CCC(C)CC2)nc2c1c(=O)[nH]c(=O)n2C	CHOP inh 100.1 | CHOP inh conf 104.7
CC(CCc1ccccc1)NC(=O)CNC(=O)c1cccs1 (centres undefined)	none (no result: p97 ATPase inh, CHOP inh)
CC(=O)N1CC2([N+](=O)[O-])CN(C(C)=O)CC([N+](=O)[O-])(C1)C2(C)C	none
O=c1cc(O)c2c(=O)n(-c3ccccc3)c3c(c2o1)CCCCCC3	none
Cc1ccc2nc(NC(=O)CCn3c(=O)sc4ccccc43)sc2c1	CHOP inh 98 | CHOP inh conf inactive
Cc1ccccc1C(=O)N(CC(=O)Nc1sc(C)c(C)c1C(N)=O)C1CCCC1	none (no result: p97 ATPase inh, CHOP inh)
COc1ccccc1N1CCN(Cc2ccc(O)c3ncccc23)CC1	CHOP UPR activ 113, CHOP inh 102 | CHOP inh conf inactive | UPR CHOP confirm 97
CC(=O)N(C1=C(Cl)C(=O)c2ccccc2C1=O)C1CCCCC1	CHOP UPR activ 53, CHOP inh 102 | CHOP inh conf 113 | UPR CHOP confirm inactive
COc1cc2[nH]c(=O)c(C(=O)NCc3ccc(F)cc3)c(O)c2cc1OC	none (no result: p97 ATPase inh, CHOP inh)
COc1cc2c(cc1OC)C(C)N(C(C)=O)CC2 (centres undefined)	none
COc1ccc(S(=O)(=O)N2CCOC2CNC(=O)C(=O)NCCCN2CCOCC2)cc1C (centres undefined)	none (no result: p97 ATPase inh, CHOP inh)
O=C1Nc2ccccc2/C1=C/C(=O)c1cccs1	CHOP UPR activ 74, CHOP inh 104 | CHOP inh conf inactive | UPR CHOP confirm 125
CC1=NOC(=O)/C1=C\c1ccc(-c2cc(Cl)ccc2Cl)o1	CHOP UPR activ 69, CHOP inh 114 | CHOP inh conf inactive | UPR CHOP confirm inactive
O=C(NNC(=S)NC(=O)c1ccc(F)cc1)c1cccnc1	none (no result: p97 ATPase inh, CHOP inh)
Cc1ccc(OCCC(=O)N(CCC(C)C)c2c(N)n(Cc3ccccc3)c(=O)[nH]c2=O)cc1	none (no result: M18AAP inhibitor, NS3 helicase inh, p97 ATPase inh, CHOP inh)
COc1ccc(C)cc1S(=O)(=O)N1CCN(C)CC1c1ccccc1 (centres undefined)	none (no result: M18AAP inhibitor, NS3 helicase inh, p97 ATPase inh, CHOP inh)
CCN(C(=O)COC(=O)Cc1ccc(F)cc1)c1c(N)n(Cc2ccccc2)c(=O)[nH]c1=O	none (no result: M18AAP inhibitor, NS3 helicase inh, p97 ATPase inh, CHOP inh)
CCOC(=O)c1ccc(N2C(=O)C=CC2=O)cc1	CHOP UPR activ 47, CHOP inh 112 | CHOP inh conf inactive | UPR CHOP confirm 33
COc1ccc(OCC(=O)Nc2ccc3oc(-c4ccncc4)nc3c2)cc1	none
O=C(CCl)c1ccc(Cc2ncc(C(F)(F)F)cc2Cl)s1	CHOP UPR activ 169, CHOP inh 104 | CHOP inh conf inactive | UPR CHOP confirm 169

From PubChem BioAssay
